How the values were obtained:
Mus musculus = assay: Antiinflammatory activity in BALB/c mouse assessed as inhibition of monoclonal anti-CD3-induced IL-2 production at 10 mg/kg, po administered 1 hr before monoclonal anti-CD3 challenge measured after 2 hrs by ELISA relative to control; format: functional
Method in brief: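 Female BALB/c mice (~20 g) dosed orally at 10 mg/kg, 1 h before iv anti-CD3 monoclonal antibody (clone 145-2C11, 10 µg/kg). Vehicle (saline) plus antibody group served as positive control. Plasma IL-2 determined from heart-puncture blood 2 h after stimulation, under anaesthesia. Inhibition expressed relative to vehicle; n = 8 mice/group.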

[1] = molecular target: Serine/threonine-protein kinase PAK 2 (Homo sapiens) (UniProt Q13177); assay: Inhibition of PAK2 at 0.1 uM; values are per cent of control
[2] = molecular target: T1, Ephrin type-B receptor 3 (Homo sapiens) (UniProt P54753); assay: Inhibition of EphB3 at 0.1 uM; values are per cent of control
T1 sequence (whole entry): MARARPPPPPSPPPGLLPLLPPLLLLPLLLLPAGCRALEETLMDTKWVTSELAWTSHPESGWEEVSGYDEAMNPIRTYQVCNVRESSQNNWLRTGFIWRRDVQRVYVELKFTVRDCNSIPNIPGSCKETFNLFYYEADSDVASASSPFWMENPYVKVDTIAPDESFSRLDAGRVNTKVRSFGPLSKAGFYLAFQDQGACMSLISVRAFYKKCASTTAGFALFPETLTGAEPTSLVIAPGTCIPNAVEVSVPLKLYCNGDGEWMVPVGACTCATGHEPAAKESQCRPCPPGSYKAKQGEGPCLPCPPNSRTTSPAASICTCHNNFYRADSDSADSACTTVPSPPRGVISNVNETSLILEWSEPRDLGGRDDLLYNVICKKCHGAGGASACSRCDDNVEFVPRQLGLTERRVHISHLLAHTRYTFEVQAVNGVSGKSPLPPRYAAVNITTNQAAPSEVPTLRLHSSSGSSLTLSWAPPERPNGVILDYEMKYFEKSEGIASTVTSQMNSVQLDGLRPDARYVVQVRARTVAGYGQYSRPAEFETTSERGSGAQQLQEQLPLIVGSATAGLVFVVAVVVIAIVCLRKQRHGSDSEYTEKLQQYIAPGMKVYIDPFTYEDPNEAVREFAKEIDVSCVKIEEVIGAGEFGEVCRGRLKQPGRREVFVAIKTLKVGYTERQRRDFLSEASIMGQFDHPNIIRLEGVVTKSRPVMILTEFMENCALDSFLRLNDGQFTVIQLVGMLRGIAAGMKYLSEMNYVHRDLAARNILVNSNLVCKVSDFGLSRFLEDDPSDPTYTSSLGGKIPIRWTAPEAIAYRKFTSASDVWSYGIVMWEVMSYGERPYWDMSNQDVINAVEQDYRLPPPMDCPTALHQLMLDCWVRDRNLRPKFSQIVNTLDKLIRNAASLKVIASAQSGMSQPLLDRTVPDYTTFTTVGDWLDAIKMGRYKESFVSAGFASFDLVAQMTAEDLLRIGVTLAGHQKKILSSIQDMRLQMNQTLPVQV

Chain of Serine/threonine-protein kinase PAK 2 (Homo sapiens) (Q13177 whole entry): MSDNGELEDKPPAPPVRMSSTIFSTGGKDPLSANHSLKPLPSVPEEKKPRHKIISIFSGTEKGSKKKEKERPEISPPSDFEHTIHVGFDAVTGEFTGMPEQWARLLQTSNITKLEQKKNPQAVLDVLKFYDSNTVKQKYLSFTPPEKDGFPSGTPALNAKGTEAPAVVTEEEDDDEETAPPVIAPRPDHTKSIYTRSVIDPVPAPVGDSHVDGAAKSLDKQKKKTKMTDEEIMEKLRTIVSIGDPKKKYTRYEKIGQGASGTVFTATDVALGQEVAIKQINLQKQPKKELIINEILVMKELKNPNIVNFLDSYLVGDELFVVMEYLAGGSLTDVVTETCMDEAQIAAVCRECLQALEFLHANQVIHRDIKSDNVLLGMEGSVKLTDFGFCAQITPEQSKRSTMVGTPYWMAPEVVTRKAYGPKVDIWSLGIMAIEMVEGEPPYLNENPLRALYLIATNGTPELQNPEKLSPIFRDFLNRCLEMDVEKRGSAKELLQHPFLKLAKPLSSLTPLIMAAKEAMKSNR

Structure (SMILES)	inhibition in vivo at 10 mg/kg (Mus musculus)	residual activity [1]	residual activity [2]
Cc1ccc2cc(-c3n[nH]c4ccc(NC5CCNC5)cc34)[nH]c2c1 (stereo not drawn)	> 80%	–	–
Cc1ccc2cc(-c3n[nH]c4ccc(NC5CCN(Cc6ccccc6)CC5)cc34)[nH]c2c1	–	93%	127%

— ChEMBL document CHEMBL1681705, “Optimisation of ITK inhibitors through successive iterative design cycles” (Bioorg Med Chem Lett, 2011)
